The source of these data is ChEMBL document CHEMBL1128256, “Synthesis, biological evaluation, and structure analysis of a series of new 1,5-anhydrohexitol nucleosides” (J Med Chem, 1995).

Converted amounts (≈) assume the structure as drawn.

For assay [1], the system named is E6SM. Description: Tested for the minimum inhibitory concentration required to reduce herpes simplex virus type 2 (HSV-2) strain 196 induced cytopathogenicity by 50%. Type of assay: functional. The following applies: Homo sapiens. Summed up: (§1)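 Inhibition of virus-induced cytopathogenicity in human embryonic skin-muscle (E6SM) fibroblasts seeded in 96-well trays. Viruses were HSV-1 (KOS, F, McIntyre), TK- HSV-1 B2006, TK-/TK+ HSV-1 clinical isolate VMW-1837 and HSV-2 (G, 196, Lyons). […] MCC is the lowest concentration giving microscopically detectable alteration of normal cell morphology; highest concentration tested was 400 µg/mL.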

Assay [2] deals with E6SM. Description: Tested for the minimum inhibitory concentration required to reduce herpes simplex virus type 1 (HSV-1) strain F induced cytopathogenicity by 50%. Type of assay: functional. The following applies: Homo sapiens. The procedure, abridged: as §1
For assay [3], the system named is HEL. Description: Tested for the inhibitory concentration required to reduce thymidine kinase deficient Varicella-Zoster virus (TK- VZV) strain YS/R plaque formation by 50%. The settings on record: Homo sapiens. Type of assay: functional, cell-based.
In assay [4] the test system is HEL. Description: Tested for the inhibitory concentration required to reduce TK+ Varicella-Zoster virus (TK+ VZV) strain OKA plaque formation by 50%. Type of assay: functional, cell-based. The settings on record: Homo sapiens.
Assay [5] relates to HEL. Description: Tested for the inhibitory concentration required to reduce cytomegalovirus (CMV) strain Davis plaque formation by 50%. Type of assay: functional, cell-based. The following applies: Homo sapiens. The procedure, abridged: (§2)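 Virus plaque formation assay in human embryonic lung (HEL) cells seeded in 96-well trays. Targets were TK+ VZV (Oka, YS), TK- VZV (07/1, YS/R) and CMV (AD169, Davis). Value is the concentration that reduces plaque number by 50%. Cytotoxicity in HEL cells was taken as the concentration that reduces cell growth by 50%.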

The subject of assay [6] is E6SM. Description: Tested for the minimum inhibitory concentration required to reduce herpes simplex virus type 2 (HSV-2) strain G induced cytopathogenicity by 50%. Type of assay: functional. The settings on record: Homo sapiens. Summed up:
as §1

For assay [7], the system named is E6SM. Description: Tested for the minimum cytotoxic concentration required to cause a microscopically detectable alteration of normal cell morphology in human embryonic skin muscle (E6SM) fibroblast cell cultures. Type of assay: functional. Summed up: as §1
Assay [8] concerns E6SM. Description: Tested for the minimum inhibitory concentration required to reduce vesicular stomatitis virus(VSV) induced cytopathogenicity by 50%. The settings on record: Homo sapiens. Type of assay: functional.
The subject of assay [9] is HEL. Description: Tested for the 50% inhibitory concentration required to reduce TK+ Varicella-Zoster virus (TK+ VZV) strain YS plaque formation by 50%. Type of assay: functional, cell-based. The following applies: Homo sapiens. The procedure, abridged:
as §2

For assay [10], the system named is E6SM. Description: Tested for the minimum inhibitory concentration required to reduce herpes simplex virus type 1 (HSV-1) strain McIntyre induced cytopathogenicity by 50%. Type of assay: functional. The settings on record: Homo sapiens. Summed up:
as §1

Assay [11] concerns HEL. Description: Tested for the inhibitory concentration required to reduce cytomegalovirus (CMV) strain AD-169 plaque formation by 50%. The settings on record: Homo sapiens. Type of assay: functional, cell-based. Summed up: as §2
Assay [12] relates to E6SM. Description: Tested for the minimum inhibitory concentration required to reduce herpes simplex virus type 1 (TK- / TK+ HSV-1) strain VMW-1837 induced cytopathogenicity by 50%. Type of assay: functional. The settings on record: Homo sapiens. The procedure, abridged:
as §1

Assay [13] concerns E6SM. Description: Tested for the minimum inhibitory concentration required to reduce thymidine kinase deficient herpes simplex virus type 1 (TK- HSV-1) strain B2006 induced cytopathogenicity by 50%. Type of assay: functional. The following applies: Homo sapiens. The procedure, abridged: as §1
The subject of assay [14] is E6SM. Description: Tested for the minimum inhibitory concentration required to reduce vaccinia virus(VV) induced cytopathogenicity by 50%. The settings on record: Homo sapiens. Type of assay: functional.
Assay [15] concerns E6SM. Description: Tested for the minimum inhibitory concentration required to reduce herpes simplex virus type 2 (HSV-2) strain Lyons induced cytopathogenicity by 50%. Type of assay: functional. The following applies: Homo sapiens. Summed up: as §1
The test system of assay [16] is HEL. Description: Tested for the inhibitory concentration required to reduce thymidine kinase deficient Varicella-Zoster virus (TK- VZV) strain 07/1 plaque formation by 50%. Type of assay: functional, cell-based. The following applies: Homo sapiens.
In assay [17] the test system is E6SM. Description: Tested for the minimum inhibitory concentration required to reduce herpes simplex virus type 1 (HSV-1) strain KOS induced cytopathogenicity by 50%. Type of assay: functional. The following applies: Homo sapiens. The procedure, abridged:
as §1

Assay [18] concerns HEL. Description: Tested for the cytotoxic concentration, required to reduce cell growth by 50% in human embryonic lung (HEL) cells. Type of assay: functional. The procedure, abridged: as §2
Assay [19] has as its system HEL. Description: Tested for the inhibitory concentration required to reduce thymidine kinase plus Varicella-Zoster virus (TK+ VZV) strain OKA plaque formation by 50%. Type of assay: functional, cell-based. The following applies: Homo sapiens. Summed up: as §2
Assay [20] has as its system E6SM. Description: Tested for the minimum inhibitory concentration required to reduce herpes simplex virus type 1 (TK- / TK + HSV-1) strain VMW-1837 induced cytopathogenicity by 50%. Type of assay: functional. The following applies: Homo sapiens. The procedure, abridged:
as §1

Assay [21] deals with HEL. Description: Tested for the inhibitory concentration required to reduce thymidine kinase plus Varicella-Zoster virus (TK+ VZV) strain YS plaque formation by 50%. The following applies: Homo sapiens. Type of assay: functional, cell-based. The procedure, abridged: as §2

Regarding `O=c1[nH]c(=O)n([C@H]2C[C@H](O)[C@@H](CO)O2)cc1I` [IDOXURIDINE], the MIC is 0.2 µg/mL (≈ 0.565 µM) against E6SM [1]; 0.2 µg/mL (≈ 0.565 µM) in the assay on E6SM [2]; 0.2 µg/mL (≈ 0.565 µM) against E6SM [6]; above 400 µg/mL against E6SM [8]; 1 µg/mL (≈ 2.82 µM) against E6SM [10]; 10 µg/mL (≈ 28.2 µM) in the assay on E6SM [12]. The MIC against E6SM [13] was determined as 40 µg/mL (≈ 113 µM); against E6SM [14], 0.7 µg/mL (≈ 1.98 µM); in the assay on E6SM [15], 0.2 µg/mL (≈ 0.565 µM); in the assay with E6SM [17], 0.2 µg/mL (≈ 0.565 µM). Moreover, the IC50 is 4 µg/mL (≈ 11.3 µM) in the assay on HEL [3]; 0.17 µg/mL (≈ 0.48 µM) with HEL [4]; above 50 µg/mL in the assay with HEL [5]; 0.4 µg/mL (≈ 1.13 µM) in the assay with HEL [9]; 20 µg/mL (≈ 56.5 µM) with HEL [11]; 4 µg/mL (≈ 11.3 µM) with HEL [16]. The same compound gave an MCC in the assay on E6SM [7] above 400 µg/mL. Also, the 50% cytotoxic concentration (CC50) with HEL [18] is above 50 µg/mL.

Turning to `O=c1ccn(C2COC(CO)C(O)C2)c(=O)[nH]1` (centres undefined), the MIC in the assay on E6SM [1], in the assay on E6SM [2], against E6SM [6], in the assay with E6SM [10], against E6SM [13] and against E6SM [15] was above 400 µg/mL in each case. Further, the MIC with E6SM [20] and against E6SM [17] was above 400 µg/mL throughout. The IC50 in the assay with HEL [3], in the assay on HEL [5], in the assay with HEL [11], in the assay with HEL [19], in the assay on HEL [16] and with HEL [21] was above 40 µg/mL throughout. In the assay with E6SM [7], this compound registered an MCC above 400 µg/mL. In addition, the 50% cytotoxic concentration (CC50) with HEL [18] was above 50 µg/mL.
